# From ChEMBL document CHEMBL1165950, “Design and synthesis of new potent anticancer pyrazoles with high FLT3 kinase inhibitory selectivity” (Bioorg Med Chem, 2010)
# Tests used:
# Type in all cases: functional
# ACHN = test: Cytotoxicity against human ACHN cells assessed as cell growth at 0.001 uM after 48 hrs by sulforhodamine B assay; settings: read-out: Activity
# Outline: (§1)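 NCI-60 five-dose screen. Cells were grown in RPMI 1640 with 5% FBS and 2 mM L-glutamine, plated at 5000–40,000 cells/well and preincubated for 24 h. Time-zero plates were TCA-fixed. DMSO-solubilized drug was added at five concentrations (10-fold or ½-log serial dilutions) for 48 h at 37 °C, 5% CO2. Cells were TCA-fixed, stained with 0.4% SRB and read at 515 nm. Percent growth used time-zero, control and test absorbances.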
# K562 [1] = test: Cytotoxicity against human K562 cells assessed as cell growth at 0.001 uM after 48 hrs by sulforhodamine B assay; settings: K562, 48 h, read-out: Activity
# NCI-H322M = test: Cytotoxicity against human NCI-H322M cells assessed as cell growth at 1 uM after 48 hrs by sulforhodamine B assay; settings: read-out: Activity
# NCI-H23 = test: Cytotoxicity against human NCI-H23 cells assessed as cell growth at 0.01 uM after 48 hrs by sulforhodamine B assay; settings: NCI-H23, 48 h, read-out: Activity
# K562 [2] = test: Cytotoxicity against human K562 cells assessed as cell growth at 100 nM after 48 hrs by sulforhodamine B assay; settings: K562, 48 h, read-out: Activity
# MDA-MB-468 [3] = test: Cytotoxicity against human MDA-MB-468 cells assessed as cell growth at 10 uM after 48 hrs by sulforhodamine B assay; settings: MDA-MB-468, 48 h, read-out: Activity
# SK-MEL-2 [4] = test: Growth inhibition of human SK-MEL-2 cells after 48 hrs by sulforhodamine B assay; settings: SK-MEL-2, 48 h; for CC50: read-out: LC50 (the source's name)
# Outline: (§2)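 NCI 60-cell screen, five-dose mode. Cells grown in RPMI 1640 with 5% FBS and 2 mM L-glutamine and plated at 5000-40,000 cells/well according to doubling time. After 24 h preincubation, a Tz plate was TCA-fixed. Five concentrations (10-fold or 1/2 log dilutions) were applied for 48 h at 37 °C. SRB staining read at 515 nm. IC50 taken from [(Ti-Tz)/(C-Tz)]×100 = 50.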
# SNB-19 [5] = test: Growth inhibition of human SNB19 cells after 48 hrs by sulforhodamine B assay; settings: SNB-19, 48 h; for CC50: read-out: LC50 (the source's name); outline: as §2
# M14 = test: Cytotoxicity against human M14 cells assessed as cell growth at 1 uM after 48 hrs by sulforhodamine B assay; settings: M14, 48 h, read-out: Activity
# MOLT-4 [6] = test: Cytotoxicity against human MOLT4 cells assessed as cell growth at 100 nM after 48 hrs by sulforhodamine B assay; settings: MOLT-4, 48 h, read-out: Activity
# UACC-257 = test: Cytotoxicity against human UACC257 cells assessed as cell growth at 100 nM after 48 hrs by sulforhodamine B assay; settings: UACC-257, 48 h, read-out: Activity
# [7] = Cytotoxicity against human Hs 578T cells assessed as cell growth at 10 uM after 48 hrs by sulforhodamine B assay; settings: read-out: Activity
# LOX IMVI = test: Cytotoxicity against human LOXIMVI cells assessed as cell growth at 0.01 uM after 48 hrs by sulforhodamine B assay; settings: read-out: Activity
# MOLT-4 [8] = test: Growth inhibition of human MOLT4 cells after 48 hrs by sulforhodamine B assay; settings: MOLT-4, 48 h; outline: as §2
# OVCAR-4 = test: Cytotoxicity against human OVCAR4 cells assessed as cell growth at 0.001 uM after 48 hrs by sulforhodamine B assay; settings: OVCAR-4, 48 h, read-out: Activity
# TK-10 = test: Cytotoxicity against human TK10 cells assessed as cell growth at 100 nM after 48 hrs by sulforhodamine B assay; settings: TK-10, 48 h, read-out: Activity
# A549 = test: Cytotoxicity against human A549 cells assessed as cell growth at 10 uM after 48 hrs by sulforhodamine B assay; settings: A549, 48 h, read-out: Activity; outline: as §1
# MDA-MB-468 [9] = test: Cytotoxicity against human MDA-MB-468 cells assessed as cell growth at 1 uM after 48 hrs by sulforhodamine B assay; settings: MDA-MB-468, 48 h, read-out: Activity
# SK-OV-3 = test: Cytotoxicity against human SKOV3 cells assessed as cell growth at 100 nM after 48 hrs by sulforhodamine B assay; settings: SK-OV-3, 48 h, read-out: Activity
# SN12C = test: Cytotoxicity against human SN12C cells assessed as cell growth at 100 nM after 48 hrs by sulforhodamine B assay; settings: read-out: Activity
# T47D [10] = test: Cytotoxicity against human T47D cells assessed as cell growth at 0.01 uM after 48 hrs by sulforhodamine B assay; settings: read-out: Activity
# SW-620 = test: Cytotoxicity against human SW620 cells assessed as cell growth at 10 uM; settings: read-out: Activity
# Outline: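 NCI-60 screen: cells grown in RPMI 1640 with 5% FBS and 2 mM L-glutamine, plated at 5000–40,000 cells/well according to doubling time, and preincubated 24 h at 37 °C, 5% CO2. The single 10 µM dose (DMSO stock) was added, then incubated 48 h. Cells were TCA-fixed and stained with 0.4% SRB, read at 515 nm, and growth % calculated against time-zero and control plates.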
# T47D [11] = test: Cytotoxicity against human T47D cells assessed as cell growth at 1 uM after 48 hrs by sulforhodamine B assay; settings: read-out: Activity
# SK-MEL-2 [12] = test: Cytotoxicity against human SK-MEL-2 cells assessed as cell growth at 10 uM after 48 hrs by sulforhodamine B assay; settings: SK-MEL-2, 48 h, read-out: Activity
# SNB-19 [13] = test: Cytotoxicity against human SNB19 cells assessed as cell growth at 100 nM after 48 hrs by sulforhodamine B assay; settings: SNB-19, 48 h, read-out: Activity
# HOP-92 = test: Growth inhibition of human HOP92 cells after 48 hrs by sulforhodamine B assay; settings: HOP-92, 48 h; for CC50: read-out: LC50 (the source's name); outline: as §2
# MDA-MB-435 = test: Cytotoxicity against human MDA-MB-435 cells assessed as cell growth at 1 uM after 48 hrs by sulforhodamine B assay; settings: MDA-MB-435, 48 h, read-out: Activity
# Malme-3M = test: Cytotoxicity against human MALME-3M cells assessed as cell growth at 0.01 uM after 48 hrs by sulforhodamine B assay; settings: read-out: Activity
# HL-60(TB) = test: Cytotoxicity against human HL-60(TB) cells assessed as cell growth at 10 uM after 48 hrs by sulforhodamine B assay; settings: HL-60, 48 h, read-out: Activity
# Outline: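 NCI 60-cell panel. Cells are grown in RPMI 1640 with 5% FBS and 2 mM L-glutamine, seeded at 5000–40,000 cells/well according to doubling time, and preincubated 24 h. Time-zero plates are TCA-fixed. Compound from DMSO stock is given at five 10-fold or 1/2-log concentrations for 48 h at 37 °C, 5% CO2. Suspension cells are fixed with 80% TCA (final 16%) and SRB-stained, with absorbance at 515 nm. Percent growth is derived from Tz, control and test readings.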
Compound,growth at 0.001 µM (ACHN),growth at 0.001 µM (K562 [1]),growth at 1 µM (NCI-H322M),growth at 0.01 µM (NCI-H23),growth at 0.1 µM (K562 [2]),growth at 10 µM (MDA-MB-468 [3]),GI50 (SK-MEL-2 [4]),TGI (SK-MEL-2 [4]),CC50 (SK-MEL-2 [4]),GI50 (SNB-19 [5]),TGI (SNB-19 [5]),CC50 (SNB-19 [5]),growth at 1 µM (M14),growth at 0.1 µM (MOLT-4 [6]),growth at 0.1 µM (UACC-257),growth at 10 µM [7],growth at 0.01 µM (LOX IMVI),GI50 (MOLT-4 [8]),LC50 (MOLT-4 [8]),TGI (MOLT-4 [8]),other results
COc1cc(C)cc(-c2nn(CC#N)cc2-c2ccnc(-c3ccc(N(C)C)cc3)c2)c1,95%,66%,52%,97%,10%,-63%,1.01 µM,45.5 µM,> 100 µM,0.567 µM,> 100 µM,> 100 µM,-7%,39%,28%,-5%,105%,0.626 µM,> 100 µM,> 100 µM,growth at 0.001 µM (OVCAR-4): 106%; growth at 0.1 µM (TK-10): 50%; growth at 10 µM (A549): -6%; growth at 1 µM (MDA-MB-468 [9]): -55%; growth at 0.1 µM (SK-OV-3): -6%; growth at 0.1 µM (SN12C): 44%; growth at 0.01 µM (T47D [10]): 104%; growth at 10 µM (SW-620): 21.9%; growth at 1 µM (T47D [11]): 10%; growth at 10 µM (SK-MEL-2 [12]): -12%; growth at 0.1 µM (SNB-19 [13]): 35%; GI50 (HOP-92): 0.557 µM; TGI (HOP-92): 26.6 µM; CC50 (HOP-92): > 100 µM; growth at 1 µM (MDA-MB-435): -7%; growth at 0.01 µM (Malme-3M): 91%; growth at 10 µM (HL-60(TB)): -27%
COc1cc(C)cc(-c2nn(CC#N)cc2-c2ccc(-c3cccc(C(C)=O)c3)nc2)c1,93%,82%,24%,91%,27%,-53%,3.73 µM,41.3 µM,> 100 µM,6.62 µM,> 100 µM,> 100 µM,-53%,84%,70%,-57%,96%,3.35 µM,> 100 µM,> 100 µM,growth at 0.001 µM (OVCAR-4): 99%; growth at 0.1 µM (TK-10): 101%; growth at 10 µM (A549): -22%; growth at 1 µM (MDA-MB-468 [9]): -42%; growth at 0.1 µM (SK-OV-3): 104%; growth at 0.1 µM (SN12C): 91%; growth at 0.01 µM (T47D [10]): 93%; growth at 10 µM (SW-620): 24.8%; growth at 1 µM (T47D [11]): -7%; growth at 10 µM (SK-MEL-2 [12]): -14%; growth at 0.1 µM (SNB-19 [13]): 99%; GI50 (HOP-92): 2.63 µM; TGI (HOP-92): 9.09 µM; CC50 (HOP-92): > 100 µM; growth at 1 µM (MDA-MB-435): -44%; growth at 0.01 µM (Malme-3M): 85%; growth at 10 µM (HL-60(TB)): -8%
Cc1cc(O)cc(-c2nn(CC#N)cc2-c2ccnc(-c3ccc(Oc4ccccc4)cc3)c2)c1,98%,63%,35%,93%,46%,-88%,3.44 µM,11.7 µM,44.2 µM,1.07 µM,23.4 µM,51.1 µM,-96%,79%,84%,-49%,101%,2.03 µM,> 100 µM,6.82 µM,growth at 0.001 µM (OVCAR-4): 110%; growth at 0.1 µM (TK-10): 102%; growth at 10 µM (A549): -71%; growth at 1 µM (MDA-MB-468 [9]): -62%; growth at 0.1 µM (SK-OV-3): 101%; growth at 0.1 µM (SN12C): 86%; growth at 0.01 µM (T47D [10]): 86%; growth at 10 µM (SW-620): 53.9%; growth at 1 µM (T47D [11]): -26%; growth at 10 µM (SK-MEL-2 [12]): -81%; growth at 0.1 µM (SNB-19 [13]): 94%; GI50 (HOP-92): 1.59 µM; TGI (HOP-92): 5.24 µM; CC50 (HOP-92): 39.5 µM; growth at 1 µM (MDA-MB-435): -18%; growth at 0.01 µM (Malme-3M): 77%; growth at 10 µM (HL-60(TB)): -10%
